The record followed here is ChEMBL document CHEMBL4732262, “Identification of two novel thiophene analogues as inducers of autophagy mediated cell death in breast cancer cells” (Bioorg Med Chem, 2021).

Experiment [1] relates to MCF7 (Homo sapiens). Briefly: Induction of apoptosis in human MCF7 cells assessed as increase in cell death at 2.5 uM after 24 hrs by EtBr/AO staining based fluorescence microscopic method.
Experiment [2] has as its system MCF7. Briefly: Induction of apoptosis in human MCF7 cells assessed as change in Bcl-2 protein expression at 2.5 uM after 24 hrs by Western blot analysis. It is filed as functional, cell-based. The method in brief: (§1)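 MCF7 or MDA-MB-231 cells given 2.5 µM or DMSO for 24 h, then lysed in RIPA buffer. Immunoblots probed overnight at 4 °C, followed by infrared-labelled secondary antibody for 1 h at 37 °C. Bands imaged and quantified densitometrically, with GAPDH as loading control. Representative of two independent experiments.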

Experiment [3] has as its system MCF7. As to the kind of experiment: Induction of autophagy in human MCF7 cells assessed as increase in ATG16L2 mRNA expression at 2.5 uM after 24 hrs by RT-PCR analysis. Format: functional, cell-based. The method in brief:
(§2)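 MCF7 cells given 2.5 µM or DMSO for 24 h. Total RNA extracted with TRIzol and reverse-transcribed, then SYBR Green qPCR across 34 autophagy-regulatory genes (95 °C 10 min; 40 cycles of 95 °C 15 s and 60 °C 1 min). Relative expression by 2^-ΔΔCt against housekeeping genes and DMSO control, shown as log2. Two independent experiments.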

The subject of experiment [4] is MCF7. Briefly: Induction of autophagy in human MCF7 cells assessed as increase in BAD mRNA expression at 2.5 uM after 24 hrs by RT-PCR analysis. It is filed as functional, cell-based. The method in brief:
as §2

The subject of experiment [5] is MCF7. As to the kind of experiment: Induction of autophagy in human MCF7 cells assessed as increase in p62 degradation level after 24 hrs by Western blot analysis. It is filed as functional, cell-based. The settings on record: dose 1.25-5 µM. The method in brief:
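Dose series in MCF7 cells (~5 × 10^6): 0, 1.25, 2.5 and 5 µM compound for 24 h, DMSO control. Lysates immunoblotted for p62 and LC3, GAPDH loading control, with infrared densitometry. At least two independent experiments.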
Background: Immunoblotting shows a protein as a band on a membrane.

The subject of experiment [6] is MCF7. Briefly: Induction of autophagy in human MCF7 cells assessed as increase in LC3-2 to LC3-1 protein ratio at 2.5 uM after 24 hrs by Western blot analysis. It is filed as functional, cell-based. The method in brief:
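MCF7 cells (~5 × 10^6) left untreated (DMSO control) or exposed to 2.5 µM compound for 24 h. Lysed in RIPA buffer, probed overnight at 4 °C, then given infrared-tagged secondary antibodies for 1 h at 37 °C and imaged by infrared scanning. LC3-II/I ratio and p62 taken by densitometry with GAPDH as loading control. Two independent experiments.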

Experiment [7] has as its system MCF7. As to the kind of experiment: Induction of autophagy in human MCF7 cells assessed as increase in IRE1 mRNA expression at 2.5 uM after 24 hrs by PCR microarray analysis. It is filed as functional, cell-based. An outline of the steps:
(§3)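 MCF7 cells given 2.5 µM or DMSO for 24 h. cDNA run on an Unfolded Protein Response RT2 Profiler PCR array. Changes computed by 2^-ΔΔCt (log2) against control, normalised to the mean of ACTB, B2M, GAPDH, HPRT1 and RPLPO.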

Experiment [8] has as its system MCF7. As to the kind of experiment: Induction of apoptosis in human MCF7 cells assessed as early apoptotic cells at 2.5 uM after 24 hrs by annexin V-FITC/Propidium iodide staining based flow cytometric analysis (reference value: 3.94%). Format: functional. A general note: Flow cytometry measures light scatter and fluorescence of single cells or particles in a stream.

Experiment [9] concerns MCF7. As to the kind of experiment: Induction of autophagy in human MCF7 cells assessed as increase in GABARAPL2 mRNA expression at 2.5 uM after 24 hrs by RT-PCR analysis. Format: functional, cell-based. The method in brief:
as §2

The test system of experiment [10] is MCF7. As to the kind of experiment: Induction of autophagy in human MCF7 cells assessed as increase in DDIT3 mRNA expression at 2.5 uM after 24 hrs by PCR microarray analysis. Format: functional, cell-based. An outline of the steps:
as §3

The test system of experiment [11] is MCF7. Briefly: Induction of autophagy in human MCF7 cells assessed as increase in Bcl2L11 mRNA expression at 2.5 uM after 24 hrs by RT-PCR analysis. Format: functional, cell-based. The method in brief:
as §2

For experiment [12], the system named is MCF7. As to the kind of experiment: Induction of apoptotic in human MCF7 cells assessed as increase in Bim protein expression at 2.5 uM after 24 hrs by Western blot analysis. Format: functional, cell-based. The method in brief:
as §1

Experiment [13] deals with MCF7. As to the kind of experiment: Induction of autophagy in human MCF7 cells assessed as increase in LC3-2 conversion level after 24 hrs by Western blot analysis. It is filed as functional, cell-based. The settings on record: dose 1.25-5 µM. The method in brief: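 MCF7 cells exposed for 24 h to 0, 1.25, 2.5 or 5 µM. Western blot with GAPDH as loading control. LC3-II/I ratio obtained by densitometry. At least two independent experiments.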

Experiment [14] has as its system MCF7. As to the kind of experiment: Induction of apoptosis in human MCF7 cells assessed as change in Bax protein expression at 2.5 uM after 24 hrs by Western blot analysis. Format: functional, cell-based. The method in brief:
as §1

For experiment [15], the system named is MCF7. Briefly: Induction of autophagy in human MCF7 cells assessed as LC3-2 to LC3-1 protein ratio at 2.5 uM after 24 hrs in presence of chloroquine by Western blot analysis (reference value: 0.52 to 0.65).
For experiment [16], the system named is MCF7. Briefly: Induction of autophagy in human MCF7 cells assessed as increase in UVRAG mRNA expression at 2.5 uM after 24 hrs by RT-PCR analysis. It is filed as functional, cell-based. The method in brief: (§4)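 Total RNA was taken with TRIzol from MCF7 cells treated 24 h with 2.5 µM compound or DMSO, then reverse transcribed. SYBR Green qPCR ran 40 cycles of 95 °C 15 s / 60 °C 1 min. Relative expression was calculated by 2^-ΔΔCt against DMSO-treated cells, normalized to housekeeping genes (GAPDH, B2M and others). Samples run in duplicate, two independent experiments, values averaged.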

The test system of experiment [17] is MCF7. As to the kind of experiment: Induction of autophagy in human MCF7 cells assessed as increase in GABARAP mRNA expression at 2.5 uM after 24 hrs by RT-PCR analysis. It is filed as functional, cell-based. The method in brief: as §2
For experiment [18], the system named is MCF7. As to the kind of experiment: Induction of apoptosis in human MCF7 cells assessed as morphological changes at 2.5 uM after up to 24 hrs by phase contrast microscopic method. Format: functional, cell-based. The note with it: time hrs <=24. The method in brief:
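~5 × 10^4 cells in 6-well plates, either DMSO control or 2.5 µM. Morphology imaged at 0, 6, 12 and 24 h.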

For experiment [19], the system named is MCF7. As to the kind of experiment: Induction of apoptosis in human MCF7 cells assessed as increase in cell death at 2.5 uM after 24 hrs by EtBr/AO staining based fluorescence microscopic method. It is filed as functional. An outline of the steps: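 ~5 × 10^4 MCF7 cells on coverslips given 2.5 µM for 24 h, then PBS-washed and stained with 1:1 ethidium bromide/acridine orange (0.4 mg/ml each). Viewed by fluorescence microscopy, excitation 480 nm with a 515–530 nm barrier filter. Apoptotic, necrotic and viable cells scored from 200 cells per sample.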

The test system of experiment [20] is MCF7. Briefly: Induction of autophagy in human MCF7 cells assessed as increase in PIK3CG mRNA expression at 2.5 uM after 24 hrs by RT-PCR analysis. Format: functional, cell-based. An outline of the steps:
as §4

The subject of experiment [21] is MDA-MB-231. Briefly: Induction of apoptosis in human MDA-MB-231 cells assessed as late apoptotic cells at 2.5 uM after 24 hrs by annexin V-FITC/Propidium iodide staining based flow cytometric analysis (reference value: 0.08%). Format: functional.
Experiment [22] has as its system MDA-MB-231. Briefly: Induction of apoptosis in human MDA-MB-231 cells assessed as necrotic cells at 2.5 uM after 24 hrs by annexin V-FITC/Propidium iodide staining based flow cytometric analysis (reference value: 0.65%). Format: functional.
Experiment [23] deals with MCF7. As to the kind of experiment: Induction of apoptosis in human MCF7 cells assessed as increase in cleaved PARP level at 2.5 uM after r24 hrs by Western blot analysis. The settings on record: time 24.0 hrs. It is filed as functional, cell-based. The method in brief:
as §1

The source made the active and inactive calls. The rule behind the calls is not given here.

Turning to `O=C1C(=O)c2sccc2-c2ccccc21`, the outcome in [1], in experiment [3], in [4], in experiment [6], in experiment [7] and in [9] was Active. Besides, the result in [10], in experiment [11], in experiment [12], in experiment [16], in experiment [17] and in [18] was Active. Further, the outcome in [19], in experiment [20] and in experiment [23] was Active. For the same molecule, the result in experiment [2] and in experiment [14] was inactive. Further, the Activity entry in experiment [5] was “Dose-dependent effect”; in experiment [8] it was 31.4%; in [13], “Dose-dependent effect”; in experiment [21] it was 14.9%; in [22], 26.8%. Besides, in [15], the Ratio is listed as 1.1.

On to `O=C1C(=O)c2ccsc2-c2ccccc21`, for which the result in experiment [1], in experiment [3], in experiment [4], in [6], in [7] and in [9] was Active. For the same molecule, the result in experiment [10], in experiment [11], in [12], in experiment [16], in experiment [17] and in experiment [18] was Active. In addition, the outcome in [19], in experiment [20] and in [23] was Active. For the same molecule, the result in [2] and in experiment [14] was inactive. Moreover, the Activity result is “Dose-dependent effect” in experiment [5]; 17.9% in [8]; “Dose-dependent effect” in experiment [13]; 10.9% in experiment [21]; 43.5% in [22]. Moreover, the Ratio in experiment [15] is reported as 0.92.
